PMC9306536 (Clinical Pharmacology in Drug Development, 2022)
Like-named read-outs stand apart in the source and are kept apart here.

Legend:
[1] = cited from earlier work
[2] = cited from earlier work; remark: listed apart in the source
[3] = cited from earlier work; remark: listed apart in the source
[4] = cited from earlier work; remark: listed apart in the source
[5] = cited from earlier work; remark: listed apart in the source
[6] = cited from earlier work; remark: listed apart in the source
[7] = fed state (high-fat and high-calorie diet); ref data on file; cited from earlier work
[8] = cited from earlier work; remark: listed apart in the source
[9] = cited from earlier work; remark: listed apart in the source
[10] = Hyperphosphatemia in patients of the population PK dataset; type: in vivo, human
Method in brief: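 Pooled patients from three open-label trials on once-daily oral dosing: phase 1/2 advanced malignancies (1–20 mg escalation, 9 or 13.5 mg expansion; monotherapy or combination; 2-weeks-on/1-week-off or continuous, 21-day cycles; N = 157); Japanese phase 1 (9 or 13.5 mg, intermittent; N = 25); phase 2 cholangiocarcinoma (13.5 mg, 2-weeks-on/1-week-off; N = 136). Hyperphosphatemia scored after treatment.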

[11] = Population PK analysis of pemigatinib in patients with advanced malignancies; type: in vivo, human
Method in brief: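 Sampling was rich in phase 1 and sparse in phase 2. Values <1 nM (LLOQ) were excluded. Log-transformed data were fitted with 1-/2-compartment models with first-order absorption and linear elimination. Covariates were GAM-screened, then added and removed stepwise in NONMEM. 95% CIs came from a 500-run bootstrap, with VPC.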

[12] = final model covariate coefficient
[13] = final model covariate power term
[14] = final population PK model, Table 4

Compound: CCN1C(=O)N(c2c(F)c(O)cc(OC)c2F)Cc2cnc3[nH]c(CN4CCOCC4)cc3c21 [M2, O‐desmethyl pemigatinib]
- share of the metabolite burden in urine and feces ([1]; M2 and its secondary metabolites (M7, M8, and M9) together, ref data on file): 76.9%

Compound: CCN1C(=O)N(c2c(F)c(OC)cc(OC)c2F)Cc2cnc3[nH]c(CN4CCOCC4)cc3c21 [pemigatinib, Pemigatinib]
- pemigatinib AUC increase ([2]; coadministered with itraconazole (strong CYP3A4 inhibitor)): ≈ 90%
- pemigatinib AUC decrease ([2]; coadministered with rifampin (strong CYP3A4 inducer)): 85%
- renal clearance, % of total clearance [3]: 1%
- exposure geometric mean ratio vs normal renal function ([3]; end-stage renal disease after hemodialysis): 91.3%
- exposure geometric mean ratio vs normal renal function ([3]; end-stage renal disease before hemodialysis): 76.8%
- pemigatinib AUC increase ([3]; patients with severe renal impairment): 59%
- pemigatinib AUC increase ([4]; patients with moderate hepatic impairment): 46%
- pemigatinib AUC increase ([4]; patients with severe hepatic impairment): 74%
- accumulation ratio for AUC0-24 [5]: ≈ 1.6
- terminal elimination half-life [5]: ≈ 15 hours
- pharmacokinetics linearity ([5]; dose range of 1 to 20 mg): linear
- DDI with a weak CYP3A4 inhibitor ([6]; PBPK modeling): no DDI
- predicted decrease in AUC ([6]; coadministered with a strong or moderate CYP3A4 inducer, data on file): > 50%
- predicted increase in AUC ([6]; coadministered with a strong or moderate CYP3A4 inhibitor, data on file): > 50%
- reduction of AUC ([6]; coadministration of moderate CYP3A4 inducers): > 50%
- delay of median time to Cmax [7]: 4.02 h
- effect on the overall exposure of pemigatinib ([8]; coadministration with esomeprazole or ranitidine): modest effect
- AUC decrease ([8]; with esomeprazole (PPI)): 8%
- AUC increase ([8]; with ranitidine (H2-receptor antagonist)): 3%
- Biopharmaceutics Classification System class [9]: Class II
- permeability [9]: high
- solubility [9]: pH‐dependent
- Hyperphosphatemia, Yes ([10]; N = 318): 215 (67.6) n (%)
- patients who developed hyperphosphatemia after treatment ([10]; patients included in this analysis (N = 318)): ~68%
- CL/F with moderate CYP3A4 inducer higher than pemigatinib alone ([11]; 1 patient): ≈ 100%
- CL/F ([11]; base structural model): 10.7 L/h
- IIV for Vc/F ([11]; base structural model): 44.6 % CV
- IIV for Vp/F ([11]; base structural model): 37.3 % CV
- IIV for ka ([11]; base structural model): 133 % CV
- Q/F ([11]; base structural model): 14.5 L/h
- Vc/F ([11]; base structural model): 134 L
- Vp/F ([11]; base structural model): 87.0 L
- first-order ka ([11]; base structural model): 0.997 h⁻¹
- CL/F of pemigatinib alone ([11]; comparator for the patient on a moderate CYP3A4 inducer): 11.7 L/h
- predicted Cmax steady state (Cmax,ss) ([11]; female patients): 96.53 ng/mL
- Magnitude of Interindividual Variability of CL/F ([11]; final model): 43.4 %CV
- Magnitude of Interindividual Variability of Vc/F ([11]; final model): 35.1 %CV
- Magnitude of Interindividual Variability of ka ([11]; final model): 127 %CV
- contribution of sex to the change of oral clearance ([11]; final model): < 20%
- decrease of typical CL/F by phosphate binder coadministration ([11]; final model): 14.1%
- increase of typical Vc/F by proton pump inhibitor coadministration ([11]; final model): 24.4%
- typical CL/F, males higher compared with females ([11]; final model): 19.0%
- typical ka, males lower compared with females ([11]; final model): 56.5%
- Proton pump inhibitor on Vc/F, Population Mean [11, 12]: –0.244
- Sex (male vs female) on CL, Population Mean [11, 12]: 0.190
- Body weight (median = 73.3 kg) on Vc/F, Population Mean [11, 13]: 0.738
- Body weight on Vp/F, Population Mean [11, 13]: 1.22
- typical apparent volume of distribution of the peripheral compartment (Vp/F) ([11]; final model, 73.3-kg patient): 80.1 L
- typical ka ([11]; final model, female patients): 1.49 h⁻¹
- typical absorption rate constant (ka) ([11]; final model, females): 1.49 L/h
- typical oral clearance (CL/F) ([11]; final model, females): 10.3 L/h
- CL/F, Population Mean [11, 14]: 9.00 L/h
- Q/F, Population Mean [11, 14]: 16.0 L/h
- Vc/F, Population Mean [11, 14]: 161 L
- Vp/F, Population Mean [11, 14]: 80.1 L
- ka, Population Mean [11, 14]: 1.49 h⁻¹
- increase of typical CL/F by coadministration with a weak CYP3A4 inducer ([11]; full multivariate PK model (covariate removed from final model)): 24.2%
- Vd/F ([11]; human, plasma, oral): 122 L
- half-life ([11]; human, plasma, oral): 16 h
- increase in Cmax,ss, female vs male patients ([11]; post hoc estimates): 27%
- Cmax ([11]; read-out: predicted Cmax steady state (Cmax,ss), female patients): 198 nM
- post hoc-estimated CL/F ([11]; the 1 patient with concomitant moderate CYP3A4 inducer): 22.8 L/h
- geometric mean CL/F ([11]; this population PK analysis): 10.9 L/h
- renal clearance, % of total clearance ([1]; Introduction, no reference given): 1.19%
- predominant clearance pathway in humans ([1]; in vitro and in vivo data, no reference given): liver metabolism
- administered radioactive dose recovered as unchanged pemigatinib in feces ([1]; ref data on file): 1.3%
- known metabolites, share of total radioactivity ([1]; ref data on file): 72%
